Values after ≈ are worked out from the molar mass of the structure shown.
What was measured:
[1] = test system: Nakaseomyces glabratus; assay: Antimicrobial activity against Candida glabrata after 72 hrs by broth microdilution method; type: functional
How it was run: (§1)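 MFC: after MIC reading, a sample from each well was plated on Sabouraud dextrose agar and incubated 72 h at 35 °C. MFC was taken as the minimum concentration killing >99% of the original inoculum. The MIC step was NCCLS broth microdilution in MOPS-buffered RPMI 1640 (pH 7.0), with 2 ×10⁴ cells/mL, overnight at 35 °C.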

[2] = test system: Candida parapsilosis; assay: Antimicrobial activity against Candida parapsilosis after 72 hrs by broth microdilution method; type: functional; settings: Lodderomyces parapsilosis; how it was run: as §1
[3] = test system: Pichia kudriavzevii; assay: Antimicrobial activity against Candida krusei after 72 hrs by broth microdilution method; type: functional; how it was run: as §1
[4] = test system: Nakaseomyces glabratus; assay: Antimicrobial activity against Candida glabrata by broth microdilution method; type: functional
How it was run: (§2)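 MIC by NCCLS broth microdilution. Medium was RPMI 1640 with L-glutamine, buffered with 0.165 M MOPS at pH 7.0. Twofold drug dilutions ran 0.008–200 mg/L. Inoculum was set spectrophotometrically to 10⁶ CFU/mL, then diluted in medium to 2 ×10⁴ cells/mL. Plates were incubated overnight at 35 °C in humid air, agitated, and read visually and at 450 nm.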

[5] = test system: Candida albicans; assay: Antimicrobial activity against Candida albicans ATCC 10231 after 72 hrs by broth microdilution method; type: functional; settings: ATCC 10231, 72 h; how it was run: as §1
[6] = test system: Candida albicans; assay: Antimicrobial activity against Candida albicans ATCC 10231 by broth microdilution method; type: functional; how it was run: as §2
[7] = test system: Pichia kudriavzevii; assay: Antimicrobial activity against Candida krusei by broth microdilution method; type: functional; how it was run: as §2
[8] = test system: Candida parapsilosis; assay: Antimicrobial activity against Candida parapsilosis by broth microdilution method; type: functional; settings: Lodderomyces parapsilosis; how it was run: as §2
[9] = Toxicity against human MCF7 cells assessed as growth inhibition at 10 uM; type: cell-based; settings: read-out: GI
[10] = Toxicity against human SF268 cells assessed as growth inhibition at 10 uM; type: cell-based; settings: SF-268 cells, read-out: GI
[11] = Toxicity against human H460 cells assessed as growth inhibition at 10 uM; type: cell-based; settings: NCI-H460 cells, read-out: GI

## CCC(=O)NNc1[nH]c(-c2ccc(OC)cc2)cc1C(=O)OC
[1]
  MFC: 12.5 µg/mL (≈ 39.4 µM)
[2]
  MFC: 12.5 µg/mL (≈ 39.4 µM)
[3]
  MFC: 6.25 µg/mL (≈ 19.7 µM)
[4]
  MIC: 6.25 µg/mL (≈ 19.7 µM)
[5]
  MFC: 3.12 µg/mL (≈ 9.83 µM)
[6]
  MIC: 3.12 µg/mL (≈ 9.83 µM)
[7]
  MIC: 6.25 µg/mL (≈ 19.7 µM)
[8]
  MIC: 3.12 µg/mL (≈ 9.83 µM)

## CCOC(=O)NNc1[nH]c(-c2ccccc2)cc1C(=O)OC
[1]
  MFC: 12.5 µg/mL (≈ 41.2 µM)
[2]
  MFC: 12.5 µg/mL (≈ 41.2 µM)
[3]
  MFC: 25 µg/mL (≈ 82.4 µM)
[4]
  MIC: 3.12 µg/mL (≈ 10.3 µM)
[5]
  MFC: 6.25 µg/mL (≈ 20.6 µM)
[6]
  MIC: 3.12 µg/mL (≈ 10.3 µM)
[7]
  MIC: 6.25 µg/mL (≈ 20.6 µM)
[8]
  MIC: 3.12 µg/mL (≈ 10.3 µM)

## CCOC(=O)NNc1[nH]c(-c2ccc(OC)cc2)cc1C(=O)OC
[1]
  MFC: 50 µg/mL (≈ 150 µM)
[2]
  MFC: > 100 µg/mL
[3]
  MFC: > 100 µg/mL
[4]
  MIC: 12.5 µg/mL (≈ 37.5 µM)
[5]
  MFC: 6.25 µg/mL (≈ 18.7 µM)
[6]
  MIC: 3.12 µg/mL (≈ 9.36 µM)
[7]
  MIC: 50 µg/mL (≈ 150 µM)
[8]
  MIC: 25 µg/mL (≈ 75 µM)

## COCCC(=O)NNc1[nH]c(-c2ccccc2)cc1C(=O)OC
[1]
  MFC: 25 µg/mL (≈ 78.8 µM)
[2]
  MFC: 100 µg/mL (≈ 315 µM)
[3]
  MFC: 25 µg/mL (≈ 78.8 µM)
[4]
  MIC: 6.25 µg/mL (≈ 19.7 µM)
[5]
  MFC: 12.5 µg/mL (≈ 39.4 µM)
[6]
  MIC: 6.25 µg/mL (≈ 19.7 µM)
[7]
  MIC: 12.5 µg/mL (≈ 39.4 µM)
[8]
  MIC: 12.5 µg/mL (≈ 39.4 µM)

## COCCC(=O)NNc1[nH]c(-c2ccccc2)cc1C#N
[1]
  MFC: 12.5 µg/mL (≈ 44 µM)
[2]
  MFC: 25 µg/mL (≈ 87.9 µM)
[3]
  MFC: 12.5 µg/mL (≈ 44 µM)
[4]
  MIC: 3.25 µg/mL (≈ 11.4 µM)
[5]
  MFC: 6.25 µg/mL (≈ 22 µM)
[6]
  MIC: 6.25 µg/mL (≈ 22 µM)
[7]
  MIC: 6.25 µg/mL (≈ 22 µM)
[8]
  MIC: 6.25 µg/mL (≈ 22 µM)

## COC(=O)c1cc(-c2ccccc2)[nH]c1NNC(C)=O
[1]
  MFC: 25 µg/mL (≈ 91.5 µM)
[2]
  MFC: 25 µg/mL (≈ 91.5 µM)
[3]
  MFC: 12.5 µg/mL (≈ 45.7 µM)
[4]
  MIC: 6.25 µg/mL (≈ 22.9 µM)
[5]
  MFC: 6.25 µg/mL (≈ 22.9 µM)
[6]
  MIC: 3.12 µg/mL (≈ 11.4 µM)
[7]
  MIC: 12.5 µg/mL (≈ 45.7 µM)
[8]
  MIC: 6.25 µg/mL (≈ 22.9 µM)

## COC(=O)c1cc(-c2ccc(OC)cc2)[nH]c1NNC(C)=O
[1]
  MFC: 12.5 µg/mL (≈ 41.2 µM)
[2]
  MFC: 6.25 µg/mL (≈ 20.6 µM)
[3]
  MFC: 6.25 µg/mL (≈ 20.6 µM)
[4]
  MIC: 3.12 µg/mL (≈ 10.3 µM)
[5]
  MFC: 3.12 µg/mL (≈ 10.3 µM)
[6]
  MIC: 3.12 µg/mL (≈ 10.3 µM)
[7]
  MIC: 3.12 µg/mL (≈ 10.3 µM)
[9]
  inhibition at 10 µM: 0%
[10]
  inhibition at 10 µM: 0%
[8]
  MIC: 3.12 µg/mL (≈ 10.3 µM)
[11]
  inhibition at 10 µM: 0%

## CCC(=O)NNc1[nH]c(-c2ccc(OC)cc2)cc1C#N
[1]
  MFC: 12.5 µg/mL (≈ 44 µM)
[2]
  MFC: 12.5 µg/mL (≈ 44 µM)
[3]
  MFC: 12.5 µg/mL (≈ 44 µM)
[4]
  MIC: 0.78 µg/mL (≈ 2.74 µM)
[5]
  MFC: 6.25 µg/mL (≈ 22 µM)
[6]
  MIC: 0.39 µg/mL (≈ 1.37 µM)
[7]
  MIC: 0.78 µg/mL (≈ 2.74 µM)
[9]
  inhibition at 10 µM: 4.6%
[10]
  inhibition at 10 µM: 2.1%
[8]
  MIC: 0.78 µg/mL (≈ 2.74 µM)
[11]
  inhibition at 10 µM: 0%

## COc1ccc(-c2cc(C#N)c(NNC(C)=O)[nH]2)cc1
[1]
  MFC: 12.5 µg/mL (≈ 46.2 µM)
[2]
  MFC: 6.25 µg/mL (≈ 23.1 µM)
[3]
  MFC: 3.12 µg/mL (≈ 11.5 µM)
[4]
  MIC: 3.12 µg/mL (≈ 11.5 µM)
[5]
  MFC: 6.25 µg/mL (≈ 23.1 µM)
[6]
  MIC: 1.56 µg/mL (≈ 5.77 µM)
[7]
  MIC: 1.56 µg/mL (≈ 5.77 µM)
[9]
  inhibition at 10 µM: 0%
[10]
  inhibition at 10 µM: 0%
[8]
  MIC: 3.12 µg/mL (≈ 11.5 µM)
[11]
  inhibition at 10 µM: 0%

## CCOC(=O)NNc1[nH]c(-c2ccc(OC)cc2)cc1C#N
[1]
  MFC: 50 µg/mL (≈ 166 µM)
[2]
  MFC: 100 µg/mL (≈ 333 µM)
[3]
  MFC: 50 µg/mL (≈ 166 µM)
[4]
  MIC: 12.5 µg/mL (≈ 41.6 µM)
[5]
  MFC: 3.12 µg/mL (≈ 10.4 µM)
[6]
  MIC: 3.12 µg/mL (≈ 10.4 µM)
[7]
  MIC: 25 µg/mL (≈ 83.2 µM)
[9]
  inhibition at 10 µM: 0.9%
[10]
  inhibition at 10 µM: 0%
[8]
  MIC: 25 µg/mL (≈ 83.2 µM)
[11]
  inhibition at 10 µM: 31%

## COCC(=O)NNc1[nH]c(-c2ccccc2)cc1C#N
[1]
  MFC: 50 µg/mL (≈ 185 µM)
[2]
  MFC: 6.25 µg/mL (≈ 23.1 µM)
[3]
  MFC: 25 µg/mL (≈ 92.5 µM)
[4]
  MIC: 25 µg/mL (≈ 92.5 µM)
[5]
  MFC: 6.25 µg/mL (≈ 23.1 µM)
[6]
  MIC: 6.25 µg/mL (≈ 23.1 µM)
[7]
  MIC: 6.25 µg/mL (≈ 23.1 µM)
[8]
  MIC: 6.25 µg/mL (≈ 23.1 µM)

## COCC(=O)NNc1[nH]c(-c2ccc(OC)cc2)cc1C#N
[1]
  MFC: 50 µg/mL (≈ 166 µM)
[2]
  MFC: 12.5 µg/mL (≈ 41.6 µM)
[3]
  MFC: 12.5 µg/mL (≈ 41.6 µM)
[4]
  MIC: 25 µg/mL (≈ 83.2 µM)
[5]
  MFC: 6.25 µg/mL (≈ 20.8 µM)
[6]
  MIC: 6.25 µg/mL (≈ 20.8 µM)
[7]
  MIC: 6.25 µg/mL (≈ 20.8 µM)
[8]
  MIC: 6.25 µg/mL (≈ 20.8 µM)

## COCCC(=O)NNc1[nH]c(-c2ccc(OC)cc2)cc1C(=O)OC
[1]
  MFC: 25 µg/mL (≈ 72 µM)
[2]
  MFC: 12.5 µg/mL (≈ 36 µM)
[3]
  MFC: 25 µg/mL (≈ 72 µM)
[4]
  MIC: 6.25 µg/mL (≈ 18 µM)
[5]
  MFC: 6.25 µg/mL (≈ 18 µM)
[6]
  MIC: 6.25 µg/mL (≈ 18 µM)
[7]
  MIC: 6.25 µg/mL (≈ 18 µM)
[8]
  MIC: 6.25 µg/mL (≈ 18 µM)

## CCC(=O)NNc1[nH]c(-c2ccccc2)cc1C(=O)OC
[1]
  MFC: 25 µg/mL (≈ 87 µM)
[2]
  MFC: 12.5 µg/mL (≈ 43.5 µM)
[3]
  MFC: 25 µg/mL (≈ 87 µM)
[4]
  MIC: 6.25 µg/mL (≈ 21.8 µM)
[5]
  MFC: 6.25 µg/mL (≈ 21.8 µM)
[6]
  MIC: 3.12 µg/mL (≈ 10.9 µM)
[7]
  MIC: 12.5 µg/mL (≈ 43.5 µM)
[8]
  MIC: 6.25 µg/mL (≈ 21.8 µM)

## COCCC(=O)NNc1[nH]c(-c2ccc(OC)cc2)cc1C#N
[1]
  MFC: 12.5 µg/mL (≈ 39.8 µM)
[2]
  MFC: 12.5 µg/mL (≈ 39.8 µM)
[3]
  MFC: 6.25 µg/mL (≈ 19.9 µM)
[4]
  MIC: 6.25 µg/mL (≈ 19.9 µM)
[5]
  MFC: 6.25 µg/mL (≈ 19.9 µM)
[6]
  MIC: 3.12 µg/mL (≈ 9.93 µM)
[7]
  MIC: 3.12 µg/mL (≈ 9.93 µM)
[8]
  MIC: 6.25 µg/mL (≈ 19.9 µM)

## CCOC(=O)NNc1[nH]c(-c2ccccc2)cc1C#N
[1]
  MFC: 6.25 µg/mL (≈ 23.1 µM)
[2]
  MFC: 12.5 µg/mL (≈ 46.2 µM)
[3]
  MFC: 6.25 µg/mL (≈ 23.1 µM)
[4]
  MIC: 3.12 µg/mL (≈ 11.5 µM)
[5]
  MFC: 3.12 µg/mL (≈ 11.5 µM)
[6]
  MIC: 3.12 µg/mL (≈ 11.5 µM)
[7]
  MIC: 3.12 µg/mL (≈ 11.5 µM)
[8]
  MIC: 6.25 µg/mL (≈ 23.1 µM)

## C[C@@H]1[C@H](O)[C@@H](C)/C=C/C=C/C=C/C=C/C=C/C=C/C=C/[C@H](O[C@@H]2O[C@H](C)[C@@H](O)[C@H](N)[C@@H]2O)C[C@@H]2O[C@](O)(C[C@@H](O)C[C@@H](O)[C@H](O)CC[C@@H](O)C[C@@H](O)CC(=O)O[C@H]1C)C[C@H](O)[C@H]2C(=O)O [AMPHOTERICIN B]
[1]
  MFC: 1.56 µg/mL (≈ 1.69 µM)
[2]
  MFC: 1.56 µg/mL (≈ 1.69 µM)
[3]
  MFC: 1.56 µg/mL (≈ 1.69 µM)
[4]
  MIC: 0.78 µg/mL (≈ 0.844 µM)
[5]
  MFC: 0.78 µg/mL (≈ 0.844 µM)
[6]
  MIC: 0.39 µg/mL (≈ 0.422 µM)
[7]
  MIC: 0.78 µg/mL (≈ 0.844 µM)
[8]
  MIC: 0.78 µg/mL (≈ 0.844 µM)

## OC(Cn1cncn1)(Cn1cncn1)c1ccc(F)cc1F [FLUCONAZOLE]
[1]
  MFC: > 100 µg/mL
[2]
  MFC: > 100 µg/mL
[3]
  MFC: 50 µg/mL (≈ 163 µM)
[4]
  MIC: 12.5 µg/mL (≈ 40.8 µM)
[5]
  MFC: > 100 µg/mL
[6]
  MIC: 0.78 µg/mL (≈ 2.55 µM)
[7]
  MIC: 25 µg/mL (≈ 81.6 µM)
[8]
  MIC: 0.39 µg/mL (≈ 1.27 µM)

Reference: ChEMBL document CHEMBL1138570, “2-Acylhydrazino-5-arylpyrrole derivatives: synthesis and antifungal activity evaluation” (Eur J Med Chem, 2009)
